The list is not random: actives were taken first. Their share in the collection is about 4.3%.
FLuc inh counter – Photinus pyralis luciferase inhibition counter-screen; AID 1006; 1.5% of 200,000 active; P08659; ATPLite firefly luciferase biochemical luminescence, 10 min; inhibition, % at 10 µM;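 active = inhibition above about 50% when tested at 10 µM, limit read from the data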
Target sequence (P08659 whole entry, looked up): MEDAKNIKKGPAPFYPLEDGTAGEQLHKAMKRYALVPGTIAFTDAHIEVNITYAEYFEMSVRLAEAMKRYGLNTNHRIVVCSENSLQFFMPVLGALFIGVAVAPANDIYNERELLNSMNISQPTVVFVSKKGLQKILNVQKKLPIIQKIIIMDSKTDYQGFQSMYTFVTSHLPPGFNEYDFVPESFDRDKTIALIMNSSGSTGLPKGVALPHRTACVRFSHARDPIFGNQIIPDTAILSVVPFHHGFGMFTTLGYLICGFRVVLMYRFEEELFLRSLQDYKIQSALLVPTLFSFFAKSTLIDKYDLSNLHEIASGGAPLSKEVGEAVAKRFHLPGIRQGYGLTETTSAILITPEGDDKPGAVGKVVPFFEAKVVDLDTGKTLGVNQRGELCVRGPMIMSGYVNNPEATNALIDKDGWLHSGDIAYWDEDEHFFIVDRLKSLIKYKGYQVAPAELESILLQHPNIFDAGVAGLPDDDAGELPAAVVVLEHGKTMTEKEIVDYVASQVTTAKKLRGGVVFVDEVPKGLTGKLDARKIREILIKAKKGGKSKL
NF-kB expr up – NF-kB expression increase, human neuronal cells. AID 1239. 1.6% of 190,000 active. NF-kB reporter expression; active compounds read high. fold change at 12.5 µM; in the data active = fold change above about 3.3
FLuc act counter – affects firefly luciferase, flagging false hits in luciferase stimulation screens; P08659; ATPlite luciferase biochemical, luminescence, 10 min; 0 = ATP-free wells, 1 = DMSO control; activation factor at 10 µM; 200,000 tested, under 10 active;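 active = luciferase activation factor, scaled between plate controls, of at least 2 with compound at 10 µM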
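Assay system – cell-free luciferase reagent · Medium – PBS-based ATP solution · Dosing – test compounds dosed from 2 mM stocks in 100% DMSO · Timing – 10 min, room temperature · Technique – light output (luminescence) · Measure – luminescence gain marking luciferase activators · Controls – No-ATP low control, compound-free enzyme-plus-ATP high control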
STAT1 activator – STAT1 signaling activation | NIH 3T3 STAT1-luciferase reporter, IFN-gamma, luminescence; 100% = IFN-gamma alone, no compound | activation (% of control), % at 5.5 µM | 2.6% of 200,000 active | AID 932;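 active = activation above the screen-wide mean activation plus 3 SD, cut at about 130% in these data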
APP 5'UTR act – APP 5'UTR luciferase reporter activation. SH-SY5Y APP 5'UTR luciferase reporter, luminescence; zero percent = DMSO vehicle wells. 1% of 190,000 active. AID 1276. activation, % at 2 µM;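 active = activation above a set limit, based on mean plus 3 SD of controls, cut at about 140% in these data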
Each line names hits and unclear results; the compound was inactive in the other large screens.

c1ccc2sc(NN=C3CCCCCC3)nc2c1	FLuc inh counter 89, APP 5'UTR act 149
COc1ccc(N=CC2=C(O)c3ccccc3C2=O)c(OC)c1	FLuc inh counter 95, APP 5'UTR act 176
COc1cccc(C(=O)N=c2sc3cc(S(C)(=O)=O)ccc3n2C)c1	STAT1 activator 132.3
COc1cccc(NC(=O)c2nn(C)cc2Br)c1	none (no result: FLuc inh counter, NF-kB expr up, FLuc act counter)
COc1cccc(OC2OC3COC(C)(C)OC3C(O)C2NC(C)=O)c1 (stereo unspecified)	none
CCN1CCN(c2nc(N)c([N+](=O)[O-])c(Nc3ccc(C)c(C)c3)n2)CC1	none
CC(C)Oc1cccc(C(=O)NC(=S)Nc2ccccc2)c1	STAT1 activator 145
CC1CN(CC(=O)Nc2ccc([N+](=O)[O-])cc2Br)CC(C)O1 (stereo unspecified)	none
COC(=O)CCCn1c(C)cc(C(=O)CCl)c1C	NF-kB expr up 3.63
O=C(Nc1cccc(O)c1)c1cnn2cccnc12	none (no result: APP 5'UTR act)
COc1ccc(-c2nsc3c(N4CCCC4)ncnc23)cc1	FLuc inh counter 86, APP 5'UTR act 156
CCOc1ccccc1-c1nc(-c2ccncc2)no1	none
CN(C)/C=N/C(=S)Nc1ccc(Cl)cc1Cl	STAT1 activator 132
CNc1nc(-c2ccc(Cl)cc2)cs1	STAT1 activator 132
CCOc1ccc(NC(=O)c2ccc(OC)cc2)cc1	none
CN(C)/C=N/c1c(C#N)cnn1-c1ccccc1	none
C/C=C(\C)CN1CCCC(CO)(Cc2ccccc2)C1 (stereo unspecified)	none
Nc1ccc(CCc2nc3ccccc3o2)cc1	STAT1 activator 138, APP 5'UTR act 163
COC(=O)Cc1ccc(NC(=O)c2ccc(C(C)(C)C)cc2)cc1	FLuc inh counter 60.3
CCc1ccc2oc(-c3ccc(OC)cc3)cc(=Nc3cccc(C(=O)O)c3)c2c1	FLuc inh counter 51, NF-kB expr up 7.2, APP 5'UTR act 204
COc1ccc(-c2csc(Nc3cccnc3)n2)cc1	STAT1 activator 134
COc1cccc(NC(=O)C(=S)NC2CCCCC2)c1	NF-kB expr up 7, STAT1 activator 130, APP 5'UTR act 156
COC(=O)CNC(=O)CSc1nnc(C)c(=O)[nH]1	none
CCCNC(=O)c1ccc(-c2nc3ccccc3s2)s1	FLuc inh counter 90, NF-kB expr up 4.6, APP 5'UTR act 155
CC(C)(C)C(=O)NC(=S)Nc1cccc(C(=O)O)c1	STAT1 activator 131 (no result: NF-kB expr up)
O=C(CCCCCN1C(=O)CCC1=O)Nc1ccc(Cl)c(C(F)(F)F)c1	none
CC(C)C(=O)Nc1nc(-c2ccc([N+](=O)[O-])cc2)cs1	none
COc1ccc(CC(=O)NCCC(C)C)cc1S(=O)(=O)N1CCOCC1	none
CCOC(=O)c1c(NC(=O)CSc2c[nH]c3ccccc23)sc2c1CCC2	NF-kB expr up 4.04
CCCNC(=O)c1ccc(CN2CCOCC2)cc1	none
Clc1ccccc1OCc1nnc(-c2ccccc2)o1	NF-kB expr up 3.4, STAT1 activator 151
COc1cccc(/C=N/NC(=S)Nc2cccc(C(=O)O)c2)c1	FLuc inh counter 53
O=C(Nc1ccc2c(c1)OCO2)c1cccc(Cl)c1	STAT1 activator 129
CS(=O)(=O)N(CC(=O)Nc1ccc(S(=O)(=O)N2CCOCC2)cc1)c1cccc(F)c1	none (no result: NF-kB expr up)
COc1ccc(CN2CCNC(=O)C2CC(=O)N2CCCCO2)c(OC)c1 (stereo unspecified)	none
CSc1nnc(-c2ccc(Cl)cc2Cl)o1	none
CCCCN1C=CC(=C2C(=O)c3ccccc3C2=O)C=C1	FLuc inh counter 98
CNC(=O)c1cc2c(s1)CCCCCC2	none
COC(=O)Cc1ccc(NC(=O)c2ccccc2Cl)cc1	none
O=C(CO/N=C/c1ccc(OC(F)F)cc1)NC1CCCCCC1	none
Cc1csc(SCC(=O)NCCc2ccc(Cl)cc2Cl)n1	none
Cc1c(OCc2ccc([N+](=O)[O-])cc2)ccc2c3c(c(=O)oc12)CCC3	APP 5'UTR act 192
COc1cc(OC)c2c(c1)C(=O)OC2	none
Cc1cc(C)c(C#N)c(SCc2nnc(-c3ccccc3)o2)n1	none
Cc1cc(C(=O)CN2CCCC2)c(C)n1-c1ccc(Cl)cc1	none
CN(C)c1ccc(C=NCC2COc3ccccc3O2)cc1 (stereo unspecified)	none
O=C(/C=C/c1ccc(F)cc1)NCCC1=CCCCC1	none
CN(C)CCNC(=S)Nc1ccc(-c2nc3ccccc3[nH]2)cc1	NF-kB expr up 3.7, APP 5'UTR act 162.9
CN1CCN(CC(O)(c2ccc(Cl)cc2)c2ccc(Cl)cc2)CC1	none
Fc1ccc(-c2nnc(-c3ccc(Cl)cc3Cl)o2)cc1	FLuc inh counter 89, APP 5'UTR act 141
O=C(CCCc1ccccc1)c1ccc2c(c1)OCCO2	FLuc inh counter 95 (no result: APP 5'UTR act)
Brc1ccc(CSc2nnc(-c3ccco3)o2)cc1	none
Cn1c(C(=O)NCC2CCCO2)cc2c(=O)n(C)c3ccccc3c21 (stereo unspecified)	none
Nc1nc2c(s1)CCc1c-2cnn1-c1ccccc1	NF-kB expr up 3.4, STAT1 activator 155, APP 5'UTR act 138
Cn1c(C(=O)NCC2CCCO2)cc2c(=O)[nH]c3ccccc3c21 (stereo unspecified)	none
CCOC(=O)Cn1cncc1-c1ccc([N+](=O)[O-])cc1	STAT1 activator 129.6
Cc1ccc(-c2cn3c(n2)CCCC3)cc1	none
CC(C)c1nnc(NC(=O)c2cccc(NC(=O)C(F)(F)F)c2)s1	STAT1 activator 138
O=C1C(C=NCc2cccnc2)=C(O)c2ccccc21	FLuc inh counter 68, STAT1 activator 130
Cc1cccc(CC2SC(N3CCN(c4ccccc4)CC3)=NC2=O)c1 (stereo unspecified)	none
Cc1ccc(NC(=S)c2nc3ccccc3[nH]2)cc1	FLuc inh counter 82.9, NF-kB expr up 4.47, APP 5'UTR act 193.0
Cn1cc(CN2CCCC(C(=O)c3nccn3C)C2)c(-c2cccc(Cl)c2)n1 (stereo unspecified)	none
O=C(Nc1ccc2c(c1)OCCO2)c1c(F)cccc1F	NF-kB expr up 4
CN(C)S(=O)(=O)c1cccc(-c2nnc(SCC(=O)NCCCCCC(=O)O)n2-c2ccc(F)cc2)c1	none
O=C(Nc1ccccc1)c1ccc2c(c1)OCCO2	FLuc inh counter 65, NF-kB expr up 5.5, STAT1 activator 146
COc1ccccc1C(=O)Nc1ccc(N2CCCCC2)cc1	FLuc inh counter 71, NF-kB expr up 4.9, STAT1 activator 140, APP 5'UTR act 168
CCOc1cc(S(=O)(=O)n2ccnc2)ccc1Br	none

High-throughput results deposited in PubChem BioAssay by several laboratories.
